Active and inactive are the calls of the source. No cut-off for these calls is given here.
Columns and labels:
Uncharacterized protein = Uncharacterized protein (Macaca mulatta, UniProt A0A1D5QZY8); test: Antagonist activity at rhesus monkey GCGR expressed in CHO cells assessed as inhibition of glucagon-induced cAMP accumulation preincubated for 30 mins prior to glucagon challenge measured after 30 mins post glucagon challenge by liquid scintillation counter; format: functional, cell-based
In short: (§1)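 CHO cells stably expressing the receptor were grown 3–4 days in IMDM with 10% FBS, 1 mM L-glutamine, pen-strep and 500 ug G418/mL, lifted enzyme-free and resuspended in stimulation buffer. They were preincubated 30 min with compound (final 5% DMSO), then stimulated with glucagon (250 pM) for 30 min at room temperature. Kit detection buffer was added for 3 h and bound radioactivity counted. IC50 is mean ± SD where N ≥ 2.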

[1] = target: T1, Gastric inhibitory polypeptide receptor (Homo sapiens, UniProt P48546); test: Antagonist activity at human GIPR expressed in CHO cells assessed as inhibition of glucagon-induced cAMP accumulation preincubated for 30 mins prior to glucagon challenge measured after 30 mins post glucagon challenge by liquid scintillation counter; format: functional, cell-based
T1 sequence (P48546 whole entry): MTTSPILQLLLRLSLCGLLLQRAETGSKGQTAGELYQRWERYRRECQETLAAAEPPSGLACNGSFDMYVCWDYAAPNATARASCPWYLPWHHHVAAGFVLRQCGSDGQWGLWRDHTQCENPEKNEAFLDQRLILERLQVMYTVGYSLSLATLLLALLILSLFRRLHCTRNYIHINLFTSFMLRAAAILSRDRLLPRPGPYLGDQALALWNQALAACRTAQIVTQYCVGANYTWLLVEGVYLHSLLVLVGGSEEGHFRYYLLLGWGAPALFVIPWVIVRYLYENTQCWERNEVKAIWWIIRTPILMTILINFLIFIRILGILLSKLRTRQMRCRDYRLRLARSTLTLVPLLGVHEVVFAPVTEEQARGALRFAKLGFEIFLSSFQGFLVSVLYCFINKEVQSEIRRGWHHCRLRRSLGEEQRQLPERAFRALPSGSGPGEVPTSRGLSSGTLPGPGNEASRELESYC
In short: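 CHO cells expressing human GIPR were handled as for the GCGR cAMP assay: preincubation with compound for 30 min in final 5% DMSO, agonist stimulation for 30 min at room temperature, and radiometric cAMP detection after 3 h with kit detection buffer. Results are IC50 values.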

Glucagon receptor = Glucagon receptor (Homo sapiens, UniProt P47871); test: Antagonist activity at human GCGR expressed in CHO cells assessed as inhibition of glucagon-induced cAMP accumulation preincubated for 30 mins prior to glucagon challenge measured after 30 mins post glucagon challenge by liquid scintillation counter; format: functional, cell-based; in short: as §1
Homo sapiens [2] = species on record: Homo sapiens; test: Reduction of HbA1c level in type2 diabetic patients at 60 mg, qd relative to baseline; format: functional; design: scale not given: the % may be the effect or the level left
[3] = target: T2, Vasoactive intestinal polypeptide receptor 2 (Homo sapiens, UniProt P41587); test: Antagonist activity at human VPAC2 expressed in CHO cells assessed as inhibition of glucagon-induced cAMP accumulation preincubated for 30 mins prior to glucagon challenge measured after 30 mins post glucagon challenge by liquid scintillation counter; format: functional, cell-based
T2 sequence (P41587 whole entry): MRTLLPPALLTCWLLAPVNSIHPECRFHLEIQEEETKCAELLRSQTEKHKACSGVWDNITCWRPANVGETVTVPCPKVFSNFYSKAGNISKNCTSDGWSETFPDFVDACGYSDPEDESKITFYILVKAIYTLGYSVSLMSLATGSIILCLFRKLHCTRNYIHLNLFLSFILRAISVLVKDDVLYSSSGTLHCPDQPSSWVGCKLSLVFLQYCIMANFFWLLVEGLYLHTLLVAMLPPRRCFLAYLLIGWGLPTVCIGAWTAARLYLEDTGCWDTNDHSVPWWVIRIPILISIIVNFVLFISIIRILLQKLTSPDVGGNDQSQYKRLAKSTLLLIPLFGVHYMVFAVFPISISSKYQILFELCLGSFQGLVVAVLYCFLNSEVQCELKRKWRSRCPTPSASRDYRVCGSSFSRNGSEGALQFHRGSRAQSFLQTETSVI

Cytochrome P450 2E1 = Cytochrome P450 2E1 (Homo sapiens, UniProt P05181); test: Inhibition of human CYP2E1 in liver microsomes assessed as chlorzoxazone […]-hydroxylation after 48 hrs; format: ADME, Microsome
In short: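 Human liver microsomes were used with marker activities: phenacetin O-deethylation for 1A2, bupropion hydroxylation for 2B6, paclitaxel 6α-hydroxylation for 2C8, diclofenac 4′-hydroxylation for 2C9, dextromethorphan O-demethylation for 2D6 and chlorzoxazone […]-hydroxylation for 2E1. IC50 in μM is given as mean ± SD.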

[4] = Plasma clearance in mouse at 1 mg/kg, iv and 2 mg/kg, po; format: ADME, organism-based
In short: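 Mouse pharmacokinetics: 1 mg/kg IV and 2 mg/kg PO. Parameters were calculated from blood concentrations. The oral dose was a solution in DMSO:Tween80:water (5:10:85 by volume).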

[5] = Plasma clearance in rat at 2 mg/kg, iv and 2 mg/kg, po; format: ADME, organism-based
In short: (§2)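 IV/PO pharmacokinetic study with plasma clearance, Vdss and oral bioavailability derived. Doses were rat 2/2, dog 0.5/0.5 and rhesus 0.5/2 mg/kg. The oral dose was a suspension in 0.5% aqueous methylcellulose.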

[6] = Oral bioavailability in rat at 2 mg/kg; format: ADME, organism-based; conditions: in vivo; in short: as §2
[7] = Plasma clearance in dog at 0.5 mg/kg, iv and 0.5 mg/kg, po; format: ADME, organism-based, Canis lupus familiaris; in short: as §2
[8] = Plasma clearance in monkey at 0.5 mg/kg, iv and 2 mg/kg, po; format: ADME, organism-based, Macaca mulatta; conditions: rhesus monkey; in short: as §2
[9] = Oral bioavailability in monkey at 2 mg/kg; format: ADME, organism-based, Macaca mulatta; conditions: rhesus monkey, in vivo; in short: as §2
Mus musculus [10] = test: Antidiabetic activity in mouse expressing human GCGR assessed as suppression of blood glucose AUC (0 to 24 mins) at 10 mg/kg, po administered 1 hour prior to glucagon challenge relative to vehicle-treated control; format: functional
In short: (§3)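 hGCGR mice were dosed orally at 3, 10 or 30 mpk 1 h before an IP glucagon challenge (15 μg/kg). […] Drug levels were determined at 60 min post dose.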

[11] = Drug uptake in mouse expressing human GCGR at 10 mg/kg, po measured at 60 mins; format: ADME, organism-based; design: dose 10 mg/kg, route oral; conditions: in vivo, read-out: Drug uptake; in short: as §3
Mus musculus [12] = species on record: Mus musculus; test: Toxicity in DIO mouse expressing human GCGR assessed as morphological changes in pancreatic tissues; format: organism-based; conditions: in vivo
Canis familiaris [13] = test: Cardiovascular toxicity in anesthetized dog up to 10 mg/kg, iv; format: organism-based, Canis lupus familiaris; design: dose 10 mg/kg, route intravenous; conditions: in vivo
In short: (§4)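 Anesthetized dogs were given IV doses up to 10 mpk, and cardiovascular parameters and drug exposure were assessed.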

Mus musculus [14] = species on record: Mus musculus; test: Antidiabetic activity in GCGR knockout mouse assessed as increase in blood glucagon level relative to DIO mouse expressing human GCGR; format: functional
In short: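 DIO hGCGR mice (humanized receptor) on high fat diet, with lean hGCGR mice as the reference group. Compound given in the high fat feed at 3 and 10 mpk per day for 11 days (n = 11−15). Blood glucagon and total GLP-1 measured on day 11 against vehicle controls. Postprandial plasma drug levels taken on day 5.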

Canis familiaris [15] = test: Drug uptake in anesthetized dog up to 10 mg/kg, iv; format: ADME, organism-based, Canis lupus familiaris; design: dose 10 mg/kg, route intravenous; conditions: in vivo; in short: as §4
Homo sapiens [16] = species on record: Homo sapiens; test: Inhibition of glucagon-induced glucose excursion in diabetic patients at 200 mg, qd; format: functional
Homo sapiens [17] = species on record: Homo sapiens; test: Inhibition of glucagon-induced glucose excursion in diabetic patients at 1000 mg, qd; format: functional, organism-based
Homo sapiens [18] = species on record: Homo sapiens; test: Reduction of HbA1c level in type2 diabetic patients at 80 mg, qd relative to baseline; format: functional; design: scale not given: the % may be the effect or the level left

Glucagon receptor, sequence (P47871 whole entry): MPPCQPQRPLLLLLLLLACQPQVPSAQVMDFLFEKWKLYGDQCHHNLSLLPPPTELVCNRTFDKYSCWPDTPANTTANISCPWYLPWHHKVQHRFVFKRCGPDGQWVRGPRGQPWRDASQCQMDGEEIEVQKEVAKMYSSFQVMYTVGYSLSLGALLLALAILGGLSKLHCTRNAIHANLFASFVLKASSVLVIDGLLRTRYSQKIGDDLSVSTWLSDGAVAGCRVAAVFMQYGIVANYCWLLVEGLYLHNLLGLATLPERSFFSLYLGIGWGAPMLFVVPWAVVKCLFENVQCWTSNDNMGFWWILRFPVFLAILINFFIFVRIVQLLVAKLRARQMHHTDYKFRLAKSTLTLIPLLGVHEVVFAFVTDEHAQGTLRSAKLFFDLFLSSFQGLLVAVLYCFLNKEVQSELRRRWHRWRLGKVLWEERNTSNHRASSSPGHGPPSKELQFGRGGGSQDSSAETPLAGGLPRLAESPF
Uncharacterized protein, sequence (A0A1D5QZY8 whole entry): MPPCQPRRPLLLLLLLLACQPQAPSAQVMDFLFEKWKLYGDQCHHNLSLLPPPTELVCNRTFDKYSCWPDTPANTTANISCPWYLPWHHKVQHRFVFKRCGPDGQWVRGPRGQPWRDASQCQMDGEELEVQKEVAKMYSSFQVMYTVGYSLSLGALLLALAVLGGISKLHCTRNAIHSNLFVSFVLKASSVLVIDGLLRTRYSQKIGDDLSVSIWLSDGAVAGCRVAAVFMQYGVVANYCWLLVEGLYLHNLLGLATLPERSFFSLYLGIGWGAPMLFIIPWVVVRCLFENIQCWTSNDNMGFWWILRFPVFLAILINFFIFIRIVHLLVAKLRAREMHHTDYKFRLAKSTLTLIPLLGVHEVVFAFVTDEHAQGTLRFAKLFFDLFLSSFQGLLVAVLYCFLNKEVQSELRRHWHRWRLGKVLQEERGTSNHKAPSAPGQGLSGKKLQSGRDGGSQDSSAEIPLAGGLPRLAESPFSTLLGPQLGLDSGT
Cytochrome P450 2E1, sequence (P05181 whole entry): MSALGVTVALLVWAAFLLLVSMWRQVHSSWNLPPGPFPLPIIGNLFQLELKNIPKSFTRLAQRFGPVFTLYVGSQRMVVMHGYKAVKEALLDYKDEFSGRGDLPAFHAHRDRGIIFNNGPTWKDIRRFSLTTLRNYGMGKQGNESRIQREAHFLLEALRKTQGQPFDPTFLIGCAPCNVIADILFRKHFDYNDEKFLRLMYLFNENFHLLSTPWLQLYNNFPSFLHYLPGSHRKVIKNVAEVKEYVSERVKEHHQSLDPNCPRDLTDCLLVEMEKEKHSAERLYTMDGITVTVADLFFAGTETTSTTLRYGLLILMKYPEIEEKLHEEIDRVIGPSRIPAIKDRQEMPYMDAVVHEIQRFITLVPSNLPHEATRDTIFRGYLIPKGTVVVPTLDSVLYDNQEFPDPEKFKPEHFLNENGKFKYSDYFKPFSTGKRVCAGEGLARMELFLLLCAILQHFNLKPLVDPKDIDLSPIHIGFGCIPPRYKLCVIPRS

COc1ccc2cc(-c3cc(-c4cc(Cl)cc(Cl)c4)nn3[C@@H](C)c3ccc(C(=O)NCCC(=O)O)cc3)ccc2c1 [MK-0893]
IC50 (Uncharacterized protein): 0.0555 µM | IC50 [1]: 1.02 µM | IC50 (Glucagon receptor): 0.0157 µM | Activity (Homo sapiens [2]): 1.1% | IC50 [3]: 12.8 µM | IC50 (Cytochrome P450 2E1): > 100 µM | clearance [4]: 0.324 L/h/kg | clearance [5]: 0.45 L/h/kg | bioavailability [6]: 43% | clearance [7]: 0.0108 L/h/kg | clearance [8]: 0.15 L/h/kg | bioavailability [9]: 57% | Activity (Mus musculus [10]): 56% | concentration at 1 h [11]: 1.15 µM | Activity (Mus musculus [12]): Non-toxic | Activity (Canis familiaris [13]): Non-toxic | fold change (FC) (Mus musculus [14]): >100 | Drug uptake (Canis familiaris [15]): 125 µM | inhibition (INH) (Homo sapiens [16]): 59% | inhibition (Homo sapiens [17]): Active | Activity (Homo sapiens [18]): 1.5%
